Screens (PubChem BioAssay)
Compounds with a hit are over-represented: about 2.8% of the library has one in this group of screens.
AI-2 QS mod: modulators of Vibrio harveyi AI-2 quorum sensing system | activity change, % at 7.5 µM | Vibrio harveyi JMH597 AI-2 luminescence/OD600 ratio, 9 h; hits give low values; strain lacks LuxN and CqsS sensors; 0 = neutral-control median | 300,000 compounds, 0.4% hits; in the data active = activity change below about -75%, passing the limit was not always enough;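 also: luminescence divided by OD600 gain over 9 h not by final OD600 alone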
pCIP destab: lowers stability of the mouse p/CIP coactivator protein. F442A p/CIP-EGFP cells, EGFP fluorescence, 16 h. 290,000 compounds, 0.01% hits. decrease of EGFP signal, % at 10 µM. AID 1984;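 active = EGFP signal decrease of at least 30% at 10 µM or well 3 SD below plate mean, unless failing retest; inactive = the rest, including hits failing retest or dose response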
T cruzi inh: blocks replication of Trypanosoma cruzi; T. cruzi beta-gal in NIH3T3, luminescence, 90 h; inhibition, % (concentration not given with the values); 300,000 compounds, 1.4% hits; AID 1885;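 active = mean inhibition across valid replicates above about 55%, limit read from the data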;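 also: signal also drops with host cell toxicity which is not excluded here; 0% = plate median of DMSO wells and 100% = zero luminescence signal; higher percent means less beta-gal luminescence so fewer parasites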
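assay system = mouse NIH/3T3 fibroblasts infected with β-gal-expressing T. cruzi Tulahuen C4 | input = 5,000 NIH/3T3 host cells per well | buffer or medium = DMEM plus 2% FBS | timing = 3 h host attachment, then at least 90 h co-culture | measured by = GalScreen luminescence, 60 min | evaluation = luminescence reflecting intracellular parasite burden, expressed as percent inhibition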
UBC13 inh: inhibitors of human UBC13 polyubiquitin chain formation; TR-FRET; inhibition, % at 20 µM; AID 485273; 330,000 compounds, 0.47% hits; P61088; in the data active = inhibition above about 45%, passing the limit was not always enough
PP1 counter: blocks human PP1-alpha phosphatase, a PP5 counter-screen. 320,000 compounds, 0.9% hits. purified PP1alpha, OMFP fluorescence. inhibition, % at 6.7 µM. AID 2235;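 active = inhibition above the mean inhibition of all tested compounds plus 3 SD, computed separately for each screening campaign, cut at about 15% in these data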
Target sequence (P62136 whole entry, looked up): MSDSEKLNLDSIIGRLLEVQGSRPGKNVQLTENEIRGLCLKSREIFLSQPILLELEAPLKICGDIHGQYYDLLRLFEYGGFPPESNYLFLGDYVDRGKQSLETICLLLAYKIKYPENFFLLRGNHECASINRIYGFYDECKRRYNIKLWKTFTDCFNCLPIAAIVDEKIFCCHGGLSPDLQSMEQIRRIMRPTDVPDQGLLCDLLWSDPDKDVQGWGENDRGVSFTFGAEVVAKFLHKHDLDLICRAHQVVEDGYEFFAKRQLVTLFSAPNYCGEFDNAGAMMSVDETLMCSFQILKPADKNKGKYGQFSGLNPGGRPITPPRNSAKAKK
Casp3 UBC13 ctr: inhibits human caspase-3 in UBC13 counter-screen; Recombinant caspase-3, Caspase-Glo 3/7 luminescence, 60 min; 1,400 compounds, 4% hits; inhibition, % at 20 µM; shares compounds with UBC13 inh;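 active = mean inhibition across replicates above about 26%, limit read from the data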;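 also: plate controls were DMSO with caspase-3 for no effect and DMSO wells lacking enzyme for full effect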
Target sequence (P42574 whole entry, looked up): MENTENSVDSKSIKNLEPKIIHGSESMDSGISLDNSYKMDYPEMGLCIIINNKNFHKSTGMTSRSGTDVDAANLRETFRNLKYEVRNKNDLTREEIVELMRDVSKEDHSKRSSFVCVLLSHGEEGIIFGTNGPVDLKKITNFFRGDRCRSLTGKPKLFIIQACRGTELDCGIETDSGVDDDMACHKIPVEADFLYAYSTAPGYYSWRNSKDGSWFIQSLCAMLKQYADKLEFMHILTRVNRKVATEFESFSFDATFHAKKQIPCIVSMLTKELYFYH
UBC13 confirm: human UBC13 polyubiquitin inhibition, confirmed. shares compounds with UBC13 inh. UBC13 polyubiquitination, TR-FRET, biochemical. inhibition, % at 10 µM. 1,400 compounds, 68% hits; in the data active = inhibition above about 45%
* = called active by the depositor; ! = not confirmed by another sample.

Results for NNC(=O)Cn1c(-c2ccccc2)cc(=O)n2ncnc12 ?
AI-2 QS mod: 20; pCIP destab: -3; T cruzi inh: -6; UBC13 inh: 5; PP1 counter: 1

What do the screens show for `Cc1ccc(S(=O)(=O)CCC(=O)Nc2nc(-c3cccnc3)cs2)cc1`?
AI-2 QS mod: 20; pCIP destab: -6; T cruzi inh: -7; UBC13 inh: -3; PP1 counter: -1

Results for COc1ccc(SCCN2CC[C@@H](C(C)(C)C)CCC2=O)cc1 ?
UBC13 inh: -2; PP1 counter: 4

Results for Cc1cc(N2CCN(C)CC2)nc2ccc(NC(=S)N3CCN(c4ccc(Cl)cc4)CC3)cc12 ?
AI-2 QS mod: 6; pCIP destab: 0; T cruzi inh: 61*; UBC13 inh: 76*; PP1 counter: 3; Casp3 UBC13 ctr: 5; UBC13 confirm: 70*

What do the screens show for `CCc1ccc2nc(N(CCCN(C)C)C(=O)c3ccc(C(=O)c4ccccc4)cc3)sc2c1`?
AI-2 QS mod: 17; pCIP destab: -13; T cruzi inh: 37; UBC13 inh: 74*; PP1 counter: 6; Casp3 UBC13 ctr: -4; UBC13 confirm: 108*

Results for COC(=O)c1ccc(C2=NOC(C)(c3nnc(-c4cccc(Cl)c4)o3)C2)cc1 (stereo unspecified) ?
AI-2 QS mod: 10; T cruzi inh: 1; UBC13 inh: -6; PP1 counter: -2

What do the screens show for `CC(CCc1ccccc1)N(C)CC(O)c1cccc([N+](=O)[O-])c1` (stereo unspecified)?
AI-2 QS mod: 21; pCIP destab: -8; T cruzi inh: 16; UBC13 inh: 14; PP1 counter: 1

How did Cc1cccc2c1NC(=O)/C2=C\C(=O)c1cccs1 do in these assays?
AI-2 QS mod: 13; pCIP destab: 4; T cruzi inh: 5; UBC13 inh: -3; PP1 counter: 4

What do the screens show for `CCc1nc2ccccc2c(C(=O)OCCN2C(=O)c3ccccc3C2=O)c1C`?
AI-2 QS mod: 20; pCIP destab: -1; T cruzi inh: 15; UBC13 inh: 52*; PP1 counter: -1; Casp3 UBC13 ctr: -3; UBC13 confirm: 70*

How did c1ccc(CCc2ccccc2-c2nc(-c3cccnc3)no2)cc1 do in these assays?
AI-2 QS mod: 24; pCIP destab: -13; T cruzi inh: 30; UBC13 inh: -2; PP1 counter: 4

Results for CCOC(=O)C1=C(COC(=O)c2cc(OC)c(OC)c(OC)c2)NC(=O)NC1C (stereo unspecified) ?
AI-2 QS mod: 25; T cruzi inh: -2; UBC13 inh: 62*; PP1 counter: -2; Casp3 UBC13 ctr: 1; UBC13 confirm: 84*

How did CCC[C@@H](CN1CCC[C@H]1CN1C(N)=NC[C@H]1CC(C)C)N1C[C@@H]([C@H](C)CC)N(CCc2ccc(Cl)c(Cl)c2)C1=N do in these assays?
UBC13 inh: 82*; Casp3 UBC13 ctr: -4; UBC13 confirm: 80*

How did COc1ccc2sc(N(CCCN(C)C)C(=O)c3nc4ccccc4s3)nc2c1 do in these assays?
AI-2 QS mod: 20; pCIP destab: 17; T cruzi inh: 43; UBC13 inh: 14; PP1 counter: -2

Results for CCC1CCCCN1CCCNC(=O)c1ccc(CS(=O)(=O)c2ccccc2C)o1 (stereo unspecified) ?
AI-2 QS mod: 7; pCIP destab: 14; T cruzi inh: 16; UBC13 inh: 9; PP1 counter: -4

What do the screens show for `COc1ccc2nc(C)cc(NCCN3CCOCC3)c2c1`?
AI-2 QS mod: 22; pCIP destab: -5; T cruzi inh: -6; UBC13 inh: 1; PP1 counter: 5

Results for COc1ccc(S(=O)(=O)N2CCN(c3ccc4nnc(-c5ccccc5)n4n3)CC2)cc1 ?
AI-2 QS mod: 4; pCIP destab: -12; T cruzi inh: 5; UBC13 inh: 51*; PP1 counter: 3; Casp3 UBC13 ctr: -4; UBC13 confirm: 32

How did CC1CCCCC1Nc1ncnc2sccc12 (stereo unspecified) do in these assays?
AI-2 QS mod: -7; pCIP destab: -8; T cruzi inh: -9; UBC13 inh: 1; PP1 counter: 2

Results for Nc1c(C(=O)Nc2ccccc2)c2nc3ccccc3nc2n1CCCN1CCOCC1 ?
AI-2 QS mod: 34; pCIP destab: 7; T cruzi inh: 27; UBC13 inh: 64*; PP1 counter: -5; Casp3 UBC13 ctr: 4; UBC13 confirm: 54*

Results for COc1ccc(-c2nn(-c3ccccc3)cc2C(=O)N2CCN(C(=O)c3ccco3)CC2)cc1 ?
UBC13 inh: 7

Results for COc1ccc(-c2cc(C(=O)NCCCN3CCCC3=O)c3ccccc3n2)cc1 ?
AI-2 QS mod: 27; T cruzi inh: -3; UBC13 inh: 47*; PP1 counter: 1; Casp3 UBC13 ctr: -1; UBC13 confirm: 54*

How did CC/C(=C(\c1ccccc1)c1ccc(OCCN(C)C)cc1)c1ccccc1 do in these assays?
AI-2 QS mod: 19; T cruzi inh: 8; UBC13 inh: 78*; PP1 counter: 17*!; Casp3 UBC13 ctr: -1; UBC13 confirm: 65*

How did CCc1ccc(S(=O)(=O)Nc2ccccn2)cc1 do in these assays?
pCIP destab: 8; T cruzi inh: -10; UBC13 inh: -8; PP1 counter: -4

Results for COc1cc(NC(=O)CCN2CC(C)OC(C)C2)cc(OC)c1 (stereo unspecified) ?
AI-2 QS mod: 13; pCIP destab: -8; T cruzi inh: -6; UBC13 inh: 1; PP1 counter: -11

Results for COc1ccccc1C(=O)N=c1sc2c(C)ccc(OC)c2n1C ?
AI-2 QS mod: -2; pCIP destab: 1; T cruzi inh: 33; UBC13 inh: 48*; PP1 counter: 4; Casp3 UBC13 ctr: 73*; UBC13 confirm: inconclusive

What do the screens show for `Cc1nc(SC(C)C(=O)NC2CCCCC2C)c2c(C)c(C)sc2n1` (stereo unspecified)?
AI-2 QS mod: 7; pCIP destab: -1; T cruzi inh: 10; UBC13 inh: 3; PP1 counter: 14

Results for CCCCNC(=O)C1CC(=O)N(CCc2ccccc2)C1 (stereo unspecified) ?
AI-2 QS mod: -7; pCIP destab: -4; T cruzi inh: -9; UBC13 inh: -4; PP1 counter: 0

What do the screens show for `O=C(c1ccc(CSc2ccc(Cl)cc2)cc1)N1CCCC1`?
AI-2 QS mod: 6; pCIP destab: -10; T cruzi inh: 11; UBC13 inh: 5; PP1 counter: -3

Results for COc1cccc(-c2sc3ccccc3c2-c2ccc(OCCN(C)C)cc2)c1 ?
UBC13 inh: 80*; Casp3 UBC13 ctr: -2; UBC13 confirm: 79*
